Bioassay records (PubChem BioAssay)
Only some compounds are listed: those with a hit (about 5.2% of all), similar ones and a draw of the others.
ZTA counter = ZTA (EBV) inhibition in EBNA-1 counter-screen; P03206; ZTA-DNA binding, fluorescence polarization; inhibition, % at 11 µM; hit rate 0.15% among 320,000; AID 2234; in the data active = inhibition above about 33%
Target sequence (P03206 whole entry, looked up): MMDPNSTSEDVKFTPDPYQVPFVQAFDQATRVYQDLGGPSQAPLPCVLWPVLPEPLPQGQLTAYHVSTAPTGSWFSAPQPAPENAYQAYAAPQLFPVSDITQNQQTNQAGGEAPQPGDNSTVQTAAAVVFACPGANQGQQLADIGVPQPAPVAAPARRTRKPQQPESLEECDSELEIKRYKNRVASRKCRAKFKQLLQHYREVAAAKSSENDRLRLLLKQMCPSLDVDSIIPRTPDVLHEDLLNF
HCV NS3 hel inh = inhibitors of Hepatitis C virus NS3 helicase; AID 1800; inhibition, % at 10.9 µM; NS3 helicase DNA unwinding, Cy5 molecular beacon fluorescence; hit rate 0.56% among 290,000;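 active = inhibition above the mean of all tested compounds plus 3 SD, set per campaign, cut at about 35% in these data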;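 note: 0% = DMSO wells and 100% = thioflavine S control wells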
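test system = hepatitis C virus NS3 helicase domain fragment enzyme | reagent = annealed dual-labelled DNA beacon duplex, ATP-started | times = 1 h at 25 °C | detection = Cy5 fluorescence, 0 and 60 min reads | read-out basis = percent inhibition from t60/t0 fluorescence ratio | control set = DMSO and thioflavine S | replication = one well per compound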
PfM18AAP inh = PfM18AAP enzyme inhibition; recombinant PfM18AAP, H-Glu-NHMec fluorogenic cleavage; inhibition, % at 7.35 µM; hit rate 1.2% among 290,000; AID 1822;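 active = inhibition above the campaign mean inhibition over all tested compounds plus 3 SD, cut at about 28% in these data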;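 note: 0% = plate median of test compound wells and 100% = 2 mM ZnCl2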
ALR inh = inhibitors of human sulfhydryl oxidase ALR; inhibition, % (no concentration beside the values); hit rate 3.8% among 290,000; purified ALR, DTT oxidation, H2O2 HRP-luminol luminescence;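 active = mean replicate inhibition above about 79%, with every replicate also reaching it, limit read from the data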
Target sequence (P55789 whole entry, looked up): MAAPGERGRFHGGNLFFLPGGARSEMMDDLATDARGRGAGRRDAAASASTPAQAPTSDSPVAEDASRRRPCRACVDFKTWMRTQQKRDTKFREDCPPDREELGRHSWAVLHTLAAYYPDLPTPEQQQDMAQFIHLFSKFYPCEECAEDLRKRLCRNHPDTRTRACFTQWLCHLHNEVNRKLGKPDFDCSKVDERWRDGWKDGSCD
EBNA-1 inh = blocks EBNA-1 binding to DNA; EBNA-1 DNA binding, fluorescence polarization; inhibition, % at 14.8 µM; hit rate 0.34% among 300,000; AID 1950; in the data active = inhibition above about 28%
HCV core dimer = HCV core protein dimerization inhibition | TR-FRET GST/Flag-core106 dimerization, 1536-well | inhibition, % at 5 µM | hit rate 0.33% among 300,000;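 active = inhibition above the mean of all tested compounds plus 3 SD, set per screening campaign, cut at about 45% in these data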
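Assay system – GST-tagged and Flag-tagged HCV core protein residues 1-106 · Quantity – core106 proteins, GST 13.5 nM and Flag 17 nM · Benchmarks – unlabelled core106 and no-GST-core106 wells · Read-out basis – percent inhibition of core106 dimerization signal · Detection – time-resolved FRET, ex 340 nm, em 617 and 671 nm · Schedule – 4 h at 22.5 °C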
* marks the source's active call; other numbers are inactive results.

Results for Cc1ccc(CNC(=O)C2CCCN(c3nn4c(=O)cc(C)nc4s3)C2)cc1 (stereo not given) ?
ZTA counter: 4; HCV NS3 hel inh: -1; PfM18AAP inh: -2; ALR inh: 14; EBNA-1 inh: 4; HCV core dimer: 0

Results for CCn1c(SCc2ccc(C(=O)Nc3nccs3)cc2)nnc1-c1ccc(N)cc1 ?
ZTA counter: 3; HCV NS3 hel inh: -1; PfM18AAP inh: -4; ALR inh: 82*; EBNA-1 inh: 0; HCV core dimer: 8

What do the screens show for `O=C(CSc1nc(=O)n(CCN2CCOCC2)c2c1CCCC2)Nc1ccc(F)cc1F`?
ZTA counter: 9; ALR inh: -4; EBNA-1 inh: 5; HCV core dimer: -2

What do the screens show for `O=c1c(-c2ccc(O)cc2O)coc2cc(O)cc(O)c12`?
ZTA counter: 14; HCV NS3 hel inh: 4; PfM18AAP inh: 20; ALR inh: 81*; EBNA-1 inh: 1; HCV core dimer: -4

What do the screens show for `COC(=O)c1ccc(C(c2c(C)[nH][nH]c2=O)c2c(C)[nH][nH]c2=O)cc1`?
ZTA counter: -1; HCV NS3 hel inh: -11; PfM18AAP inh: 15; ALR inh: 30; EBNA-1 inh: 7; HCV core dimer: 4

How did c1cc2c3c(cccc3c1)NC1(CCCCCC1)N2 do in these assays?
ZTA counter: 0; HCV NS3 hel inh: -8; PfM18AAP inh: 2; ALR inh: -12; EBNA-1 inh: 2; HCV core dimer: 52*

What do the screens show for `COc1cc(/C=N/NC(N)=S)ccc1OCC(=O)Nc1ccc(C)cc1`?
ZTA counter: 34*; HCV NS3 hel inh: -7; PfM18AAP inh: 0; ALR inh: -5; EBNA-1 inh: 47*; HCV core dimer: 2

Results for CCC/C(O)=C1\C(=O)CC(C)(C)CC1=Nc1ccccc1O ?
ZTA counter: 6; HCV NS3 hel inh: 3; PfM18AAP inh: -3; ALR inh: 87*; EBNA-1 inh: -7; HCV core dimer: 2

How did COc1cccc(OC)c1NC(=O)C1CCCN1C(=O)Nc1ccccc1F (stereo not given) do in these assays?
HCV NS3 hel inh: 8; PfM18AAP inh: -2

How did CCS(=O)(=O)Nc1ccc(-c2cc(-c3ccccc3)c3cc(C)ccc3n2)cc1 do in these assays?
ZTA counter: -4; HCV NS3 hel inh: 1; PfM18AAP inh: -12; ALR inh: 89*; EBNA-1 inh: 2; HCV core dimer: -6

How did COc1ccc(-n2c(SCC(=O)Nc3ccccc3)nnc2-c2ccoc2C)cc1 do in these assays?
ZTA counter: 11; HCV NS3 hel inh: -9; PfM18AAP inh: -5; ALR inh: 96*; EBNA-1 inh: -18; HCV core dimer: 13

What do the screens show for `CN(C)c1ccc(N/C(=N\S(=O)(=O)c2cccs2)c2ccccc2)cc1`?
ZTA counter: 5; HCV NS3 hel inh: -4; PfM18AAP inh: -23; ALR inh: 99*; EBNA-1 inh: 3; HCV core dimer: -19

Results for COc1ccc(CCNc2nc(-c3ccc(NC(C)=O)cc3)cs2)cc1OC ?
ZTA counter: 2; HCV NS3 hel inh: -3; PfM18AAP inh: 1; ALR inh: 97*; EBNA-1 inh: 2; HCV core dimer: -3

What do the screens show for `COC(=O)[C@H](Cc1c[nH]c2ccccc12)NC(=O)NCc1ccc(OC)c(OC)c1`?
ZTA counter: 7; HCV NS3 hel inh: 6; PfM18AAP inh: 0; ALR inh: 15; EBNA-1 inh: -17; HCV core dimer: -3

How did O=C(Cc1ccccc1[N+](=O)[O-])OCC(=O)N1CCN(c2ccccc2)CC1 do in these assays?
ZTA counter: -5; ALR inh: 74; EBNA-1 inh: 2; HCV core dimer: -5

What do the screens show for `O=C(Nc1nc(-c2ccccn2)cs1)c1ccc(Cl)s1`?
ZTA counter: -10; HCV NS3 hel inh: -11; PfM18AAP inh: -3; ALR inh: 87*; EBNA-1 inh: -1; HCV core dimer: -9

How did Cc1ccc(C)c(NC(=O)CSc2nnc(-c3ccco3)o2)c1 do in these assays?
ZTA counter: 2; HCV NS3 hel inh: -1; PfM18AAP inh: 5; ALR inh: -3; EBNA-1 inh: 0; HCV core dimer: 1

What do the screens show for `Cc1ccc(OCc2ccccc2Br)c([N+](=O)[O-])n1`?
ZTA counter: -3; HCV NS3 hel inh: 2; PfM18AAP inh: 0; ALR inh: 0; EBNA-1 inh: -5; HCV core dimer: -2

Results for O=C(O)c1ccccc1N=Nc1ccc(O)cc1 ?
ZTA counter: 7; ALR inh: 99*; EBNA-1 inh: 0; HCV core dimer: 5

What do the screens show for `COc1ccc(NC(C)=O)cc1CP(=O)(c1ccccc1)c1ccccc1`?
ZTA counter: -1; HCV NS3 hel inh: 14; PfM18AAP inh: 5; ALR inh: -28; EBNA-1 inh: 6; HCV core dimer: -2

How did O=[N+]([O-])c1cc([N+](=O)[O-])c2nonc2c1Nc1ccc(O)cc1 do in these assays?
ZTA counter: 12; HCV NS3 hel inh: 6; PfM18AAP inh: -1; ALR inh: 99*; EBNA-1 inh: 7; HCV core dimer: -8

Results for CC(=O)NNC(=S)NC(=O)c1ccccc1 ?
ZTA counter: -17; HCV NS3 hel inh: 4; PfM18AAP inh: 48*; EBNA-1 inh: -4; HCV core dimer: -6

Results for COc1cccc(CNC(=O)CCNC(=O)N2CCn3c2nc2ccccc23)c1 ?
ZTA counter: -7; HCV NS3 hel inh: -7; PfM18AAP inh: -2; ALR inh: 98*; EBNA-1 inh: -5; HCV core dimer: -1

How did COc1ccc(Cl)cc1NC(=O)CN1CCN(S(=O)(=O)N2CCCCC2)CC1 do in these assays?
ZTA counter: 3; HCV NS3 hel inh: -7; PfM18AAP inh: -11; ALR inh: -3; EBNA-1 inh: 4; HCV core dimer: 2

How did O=C(O)CCCC(=O)N1CCN(c2nc(-c3ccccc3)c3ccccc3n2)CC1 do in these assays?
ZTA counter: 5; HCV NS3 hel inh: 17; PfM18AAP inh: -6; ALR inh: 77*; EBNA-1 inh: -5; HCV core dimer: 8

How did CC(=O)Nc1ccc(S(=O)(=O)NNC(=O)c2ccc3c(c2)OCO3)cc1 do in these assays?
ZTA counter: 1; HCV NS3 hel inh: 14; PfM18AAP inh: 0; ALR inh: 15; EBNA-1 inh: -12; HCV core dimer: 9

How did COC(=O)/C(C#N)=C/c1ccc(OC(=O)c2ccccn2)cc1 do in these assays?
ZTA counter: 0; HCV NS3 hel inh: 1; PfM18AAP inh: -12; ALR inh: 70; EBNA-1 inh: 6; HCV core dimer: 3

What do the screens show for `Cc1cccc(N2CCN(C(=O)C3CCN(S(=O)(=O)c4c(C)noc4C)CC3)CC2C)c1` (stereo not given)?
ZTA counter: 0; HCV NS3 hel inh: -6; PfM18AAP inh: 7; ALR inh: 98*; EBNA-1 inh: 7; HCV core dimer: 2

Results for Nc1cc(=O)nc(SCC(=O)Nc2ccccc2)n1-c1ccccc1 ?
ZTA counter: -2; HCV NS3 hel inh: 1; PfM18AAP inh: 3; ALR inh: 2; EBNA-1 inh: -5; HCV core dimer: -6

Results for CCOC(=O)c1sc(=S)n(C)c1N ?
ZTA counter: -26; HCV NS3 hel inh: -1; PfM18AAP inh: 1; ALR inh: 99*; EBNA-1 inh: -5; HCV core dimer: 3
